Compound activity from PubChem.
Hits are enriched below; roughly 8.7% of the tested compounds scored in any of these assays.
PostGolgi yeast = phenotypic screen on post-Golgi transport, primary screen; post-Golgi transport phenotypic cell assay; inhibition, % at 10 µM; 0.9% of 98,000 active; AID 739, 2007;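 also: yeast cells grown in 1536-well plates; yeast grown about 18 h at 30C before absorbance read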
Pyk2 oligo antag = antagonists of Pyk2 self-association, primary screen, Q293 cells, FERM NanoBiT luminescence, HTS. Protein-tyrosine kinase 2-beta (Homo sapiens), Q14289. stronger effect = lower value. z-score (the deposit names both 25 µM and 10 µM). 0.83% of 99,000 active;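 active = Z-score of -3 or lower, scaled per plate to the spread of control and sample wells; inactive = z-score above -3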;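 also: negative z-score means lost luminescence so less FERM oligomerization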
Target sequence (Q14289 whole entry, looked up): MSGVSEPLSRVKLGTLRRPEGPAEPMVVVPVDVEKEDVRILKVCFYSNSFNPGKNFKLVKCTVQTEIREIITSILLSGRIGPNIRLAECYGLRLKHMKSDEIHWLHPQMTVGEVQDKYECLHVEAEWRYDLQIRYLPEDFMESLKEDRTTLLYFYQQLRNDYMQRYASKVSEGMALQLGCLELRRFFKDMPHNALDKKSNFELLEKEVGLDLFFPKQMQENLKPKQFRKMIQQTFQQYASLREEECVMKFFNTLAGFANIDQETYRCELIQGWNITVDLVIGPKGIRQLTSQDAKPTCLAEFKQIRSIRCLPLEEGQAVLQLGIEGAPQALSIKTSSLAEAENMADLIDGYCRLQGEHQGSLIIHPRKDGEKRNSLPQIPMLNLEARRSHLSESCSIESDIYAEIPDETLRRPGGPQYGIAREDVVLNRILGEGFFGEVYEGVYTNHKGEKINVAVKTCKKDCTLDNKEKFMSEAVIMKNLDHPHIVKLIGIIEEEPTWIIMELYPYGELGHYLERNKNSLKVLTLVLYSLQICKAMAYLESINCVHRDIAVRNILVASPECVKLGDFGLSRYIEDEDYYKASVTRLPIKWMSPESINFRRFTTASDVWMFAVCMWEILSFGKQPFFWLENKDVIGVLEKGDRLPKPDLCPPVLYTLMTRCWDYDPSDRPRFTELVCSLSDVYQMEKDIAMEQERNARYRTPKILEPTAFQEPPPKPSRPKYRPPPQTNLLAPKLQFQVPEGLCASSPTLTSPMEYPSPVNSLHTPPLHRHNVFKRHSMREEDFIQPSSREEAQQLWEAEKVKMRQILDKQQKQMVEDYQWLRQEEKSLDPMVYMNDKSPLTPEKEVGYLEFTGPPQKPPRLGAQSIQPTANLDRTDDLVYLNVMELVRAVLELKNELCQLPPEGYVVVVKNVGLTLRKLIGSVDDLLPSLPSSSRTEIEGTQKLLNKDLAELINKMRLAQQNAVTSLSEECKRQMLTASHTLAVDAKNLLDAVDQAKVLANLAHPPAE
Ecoli tolC = growth inhibitors of E. coli tolC mutant, primary screen, strain BW25113 ΔtolC::kan, 384-well; OD615; 2.2% of 65,000 active; growth inhibition, % at 10 µM (by protocol);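 active = growth inhibition at or above a cutoff equal to the mean over every tested compound plus 3 SD, cut at about 60% in these data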;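 also: growth measured after 20 h incubation at 37 °C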
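Test system: tolC-deleted E. coli BW25113; medium: LB with kanamycin 50 µg/mL; compound: single-point testing at 10 µM; incubation: 20 h compound exposure of bacteria at 37 °C; signal: OD at 615 nm; evaluation: growth inhibition in percent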
Ecoli WT expand = growth inhibitors of wild-type E. coli, primary screen, strain BW25113, expanded library, OD600; OD600 absorbance; growth inhibition, % at 100 µM; 0.15% of 98,000 active; AID 710, 2007;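 active = growth inhibition above about 50% at one test dose, limit read from the data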;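 also: growth measured after 20 h incubation at 37 °C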
PostGolgi ctrl = growth inhibition of yeast control strain, primary screen, counter-screen for post-Golgi transport modulator project; efflux-deficient yeast background strain, growth absorbance A615, 16 h; AID 738, 2007; inhibition, % at 10 µM; 5% of 98,000 active
Cav3 T inh = Cav3.2 calcium influx blockers – cell-based, Fluo-4 calcium fluorescence, FDSS, MLSMR library, primary screen; Voltage-dependent T-type calcium channel subunit alpha-1H (Homo sapiens), O95180; Cav3.2-expressing cells; stronger effect = lower value; B-score at 10 µM; 4% of 100,000 active; AID 449739, 2010;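 active = single-dose well whose peak fluorescence ratio is a statistical outlier from its plate by either plate-standardised score or position-corrected B-score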
Large screens that a line does not name were inactive. Rule as the data show it, unless noted: active = inhibition above about 30%; inactive = the rest.

CCOC(=O)c1sc2nc(N3CCOCC3)c3c(c2c1N)CCN(Cc1ccccc1)C3	none (no result: Ecoli tolC)
CNc1oc(-c2ccccc2)nc1C#N	none
C=CCn1c(C)cc(C(=O)CSc2nc3ccccc3o2)c1C	PostGolgi ctrl 52
Cc1nc(C(=O)Nc2cc(F)cc(Cl)c2)sc1C1(C)CC(c2ccccc2)=NO1 (stereo not drawn)	none (no result: PostGolgi yeast, Pyk2 oligo antag, Ecoli tolC, Ecoli WT expand, PostGolgi ctrl)
O=C(O)CCCC(=O)Nc1nc(-c2ccccc2)cs1	none
O=C1c2ccccc2C(=O)N1CCc1csc(-c2cccc(Cl)c2)n1	none (no result: Ecoli tolC, Cav3 T inh)
O=c1cc(N2CCCCC2)c(-c2ccccc2)nn1Cc1cccc(Cl)c1	PostGolgi ctrl 31 (no result: Ecoli tolC)
S=C(Nc1ccc(Cl)cc1)c1sc(N2CCCCC2)nc1N1CCOCC1	none (no result: PostGolgi yeast, Ecoli tolC, Ecoli WT expand, PostGolgi ctrl, Cav3 T inh)
CN(CCOc1ccc(-c2ccn(S(=O)(=O)c3cccc4ccccc34)n2)cc1)c1ccccn1	none (no result: Ecoli tolC)
CCC(C)[C@H](NC(=O)OC(C)(C)C)C(=O)N/N=C/C1=Cc2ccccc2OC1 (stereo partly drawn)	Cav3 T inh -5.35 (no result: Ecoli tolC)
CCN(CC)S(=O)(=O)c1ccc(C(=O)NCc2n[nH]c(=S)n2Cc2ccccc2)cc1	Cav3 T inh -4.1
NC(=O)c1c(NC(=O)CSc2nnc(-c3ccccc3)n2CC2CCCO2)sc2c1CCC2 (stereo not drawn)	none
COc1ccc(S(=O)(=O)Cc2ccc(C(=O)N3CCN(Cc4ccccc4)CC3)o2)cc1	none (no result: Pyk2 oligo antag)
CCOC(=O)c1sc(=S)n(C)c1NC(=O)c1ccccc1C	none (no result: PostGolgi yeast, Ecoli tolC, Ecoli WT expand, PostGolgi ctrl, Cav3 T inh)
O=C(CCSc1ccccc1)Nc1nc2c(s1)CCCC2	none (no result: Ecoli tolC)
c1ccc(-n2ncc3c(N4CCN(c5ccccn5)CC4)nc(N4CCCCCC4)nc32)cc1	none
Cc1cccc(-n2c(N)c(C(=O)NCCN3CCOCC3)c3nc4ccccc4nc32)c1	PostGolgi yeast 30 (no result: Pyk2 oligo antag)
O=C(N/N=C/c1ccc2cccc(OCc3ccccc3)c2n1)c1ccc(Cl)cc1	Pyk2 oligo antag -3.1 (no result: Ecoli tolC)
Nn1c(SC/C=C/c2ccccc2)nnc1-c1ccncc1	none (no result: Pyk2 oligo antag, Cav3 T inh)
O=C(Nc1cccc(Cl)c1N1CCCC1)c1cccc(-c2cc3ccccc3oc2=O)c1	none (no result: Ecoli tolC)
Cc1ccc(C)c(N(CC(=O)NC2CCCC2)C(=O)CCCC(=O)Nc2ccccn2)c1	none
CCOc1ccc2[nH]c(=O)c(C(c3nnnn3CC3CCCO3)N3CCc4ccccc4C3)cc2c1 (stereo not drawn)	none
Cc1cc(N2CCN(c3ccccc3)CC2)nc(-c2ccccc2O)n1	PostGolgi yeast 82, PostGolgi ctrl 77 (no result: Ecoli tolC)
CCNC(=O)COn1c(SCC(=O)NCC)nc2ccccc2c1=O	none
Cn1cc(SCC(=O)Nc2nc3ccccc3s2)c2ccccc21	Ecoli tolC 62, PostGolgi ctrl 64
CCOCC(=O)Nc1nc2ccc(C)cc2s1	none
Cc1ccc(Sc2ncccc2COC(=O)Nc2c(C)cccc2C)cc1	Cav3 T inh -5.5 (no result: Ecoli tolC)
CCN(CC)S(=O)(=O)c1cc(NC(=O)C(=O)c2c(-c3ccccc3)cc3ccccn23)ccc1C	Cav3 T inh -4.6 (no result: Ecoli tolC)
COCCN1C(=O)C(O)=C(C(=O)c2ccco2)C1c1cccc(Oc2ccccc2)c1 (stereo not drawn)	Cav3 T inh -3.78
CCOC(=O)/C=C/C(=O)OCC(=O)Nc1ccc(Cl)cn1	Cav3 T inh 3.4 (no result: Ecoli tolC)
CCC1CCCCN1C(=O)N[C@@H](Cc1ccccc1)C(=O)O (stereo partly drawn)	none
COc1ccc(OC)c(/C(O)=C/C(=O)C(=O)Nc2ccccc2OC)c1	Cav3 T inh -8.53 (no result: Ecoli tolC)
C=CCn1c(C)cc(C(=O)CSc2nnc(NCc3ccccc3)s2)c1C	PostGolgi yeast 62, PostGolgi ctrl 96 (no result: Cav3 T inh)
Clc1ccc(Sc2oc(/C=N/n3cnnc3)cc2Br)cc1	PostGolgi ctrl 47.1
CCc1[nH]c(=O)c(C#N)c2c1CCCC2	PostGolgi ctrl 32 (no result: Cav3 T inh)
CCN(CC)S(=O)(=O)c1cc(NC(=O)C(C)N(C)CC(=O)Nc2c(C)cccc2C)ccc1C (stereo not drawn)	none (no result: PostGolgi yeast, Ecoli tolC, Ecoli WT expand, PostGolgi ctrl, Cav3 T inh)
